# Legend:
# [1] = Stability of the compound in rat plasma measured up to 4 hrs by HPLC analysis; format: ADME, organism-based; conditions: read-out: Stability
# Procedure, shortened: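 100 μL radiotracer mixed with 1 mL rat plasma at 37 °C. Acetonitrile added, organic layer filtered and analysed by radio-HPLC on a C18 column at 30 min, 1, 2 and 4 h. Repeated twice with different radiotracer preparations.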
# [2] = Stability of the compound in 0.9% sodium chloride/ethanol solution by HPLC analysis; format: physicochemical
# [3] = Drug uptake in rat brain frontal cortex at 6.5 +/- 0.46 MBq, iv pretreated with alpha7 nAChR antagonist methyllycaconitine for 15 mins followed by compound addition and measured after 1 hr by gamma counting analysis; format: organism-based; conditions: in vivo
# Procedure, shortened: (§1)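 Male Wistar rats (250-300 g, n=6 per group) under isoflurane received 0.3 mL tracer i.v. via the penis vein; MLA groups got methyllycaconitine 1 mg/kg i.v. 15 min before. Decapitated at 1 h. Frontal cortex, hippocampus, hypothalamus, striatum and cerebellum weighed and gamma counted (48% efficiency). %ID/g calculated against standard dilutions of the injectate, mean ± SEM.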
# [4] = Drug uptake in rat brain hippocampus at 6.5 +/- 0.46 MBq, iv and measured after 1 hr by gamma counting analysis; format: ADME, organism-based; conditions: in vivo; procedure, shortened: as §1
# [5] = Drug uptake in rat brain cerebellum at 6.5 +/- 0.46 MBq, iv and measured after 1 hr by gamma counting analysis; format: ADME, organism-based; conditions: in vivo; procedure, shortened: as §1
# [6] = Drug uptake in rat brain hypothalamus at 6.5 +/- 0.46 MBq, iv pretreated with alpha7 nAChR antagonist methyllycaconitine for 15 mins followed by compound addition and measured after 1 hr by gamma counting analysis; format: organism-based; conditions: in vivo; procedure, shortened: as §1
# [7] = Drug uptake in rat brain striatum […], iv and measured after 1 hr by gamma counting analysis; format: ADME, organism-based; conditions: in vivo; procedure, shortened: as §1
# [8] = Drug uptake in rat brain at 37MBq, iv administrated and measured during 71 mins of acquisition by PET-CT analysis; format: ADME, organism-based; conditions: in vivo
# Procedure, shortened: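 Rats given a 37 MBq i.v. bolus and scanned on a microPET-CT for 71 min. Images reconstructed by 2-D OSEM; summed frames from 49-71 min shown.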
# [9] = Stability of the compound in 100% ethanol measured up to 4 hrs by HPLC analysis; format: physicochemical
# [10] = Drug uptake in rat brain cerebellum at 6.5 +/- 0.46 MBq, iv pretreated with alpha7 nAChR antagonist methyllycaconitine for 15 mins followed by compound addition and measured after 1 hr by gamma counting analysis; format: organism-based; conditions: in vivo; procedure, shortened: as §1
# [11] = Drug uptake in rat brain striatum at 6.5 +/- 0.46 MBq, iv pretreated with alpha7 nAChR antagonist methyllycaconitine for 15 mins followed by compound addition and measured after 1 hr by gamma counting analysis; format: organism-based; conditions: in vivo; procedure, shortened: as §1
# [12] = Drug uptake in rat brain frontal cortex at 6.5 +/- 0.46 MBq, iv and measured after 1 hr by gamma counting analysis; format: ADME, organism-based; conditions: in vivo; procedure, shortened: as §1
# [13] = Drug uptake in rat brain hippocampus at 6.5 +/- 0.46 MBq, iv pretreated with alpha7 nAChR antagonist methyllycaconitine for 15 mins followed by compound addition and measured after 1 hr by gamma counting analysis; format: organism-based; conditions: in vivo; procedure, shortened: as §1
# [14] = Drug uptake in rat brain hypothalamus at 6.5 +/- 0.46 MBq, iv and measured after 1 hr by gamma counting analysis; format: ADME, organism-based; conditions: in vivo; procedure, shortened: as §1
# [15] = Ratio of drug uptake in rat brain frontal cortex to cerebellum at 6.5 +/- 0.46 MBq, iv and measured after 1 hr by gamma counting analysis; format: ADME, organism-based; conditions: in vivo
# [16] = Drug uptake in rat brain hypothalamus at 7.3 +/- 0.44 MBq, iv and measured after 1 hr by gamma counting analysis; format: ADME, organism-based; conditions: in vivo; procedure, shortened: as §1
# [17] = Ratio of drug uptake in rat brain striatum to cerebellum at 7.3 +/- 0.44 MBq, iv and measured after 1 hr by gamma counting analysis; format: ADME, organism-based; conditions: in vivo
# [18] = Drug uptake in rat brain cerebellum at 7.3 +/- 0.44 MBq, iv and measured after 1 hr by gamma counting analysis; format: ADME, organism-based; conditions: in vivo; procedure, shortened: as §1
# [19] = Drug uptake in rat brain frontal cortex at 7.3 +/- 0.44 MBq, iv pretreated with alpha7 nAChR antagonist methyllycaconitine for 15 mins followed by compound addition and measured after 1 hr by gamma counting analysis; format: organism-based; conditions: in vivo; procedure, shortened: as §1
# [20] = Drug uptake in rat brain cerebellum at 7.3 +/- 0.44 MBq, iv pretreated with alpha7 nAChR antagonist methyllycaconitine for 15 mins followed by compound addition and measured after 1 hr by gamma counting analysis; format: organism-based; conditions: in vivo; procedure, shortened: as §1
# [21] = Drug uptake in rat brain striatum at 7.3 +/- 0.44 MBq, iv and measured after 1 hr by gamma counting analysis; format: ADME, organism-based; conditions: in vivo; procedure, shortened: as §1
# [22] = Ratio of drug uptake in rat brain frontal cortex to cerebellum at 7.3 +/- 0.44 MBq, iv and measured after 1 hr by gamma counting analysis; format: ADME, organism-based; conditions: in vivo
# [23] = Drug uptake in rat brain striatum at 7.3 +/- 0.44 MBq, iv pretreated with alpha7 nAChR antagonist methyllycaconitine for 15 mins followed by compound addition and measured after 1 hr by gamma counting analysis; format: organism-based; conditions: in vivo; procedure, shortened: as §1
# [24] = Drug uptake in rat brain hippocampus at 7.3 +/- 0.44 MBq, iv pretreated with alpha7 nAChR antagonist methyllycaconitine for 15 mins followed by compound addition and measured after 1 hr by gamma counting analysis; format: organism-based; conditions: in vivo; procedure, shortened: as §1
# [25] = Ratio of drug uptake in rat brain hippocampus to cerebellum at 7.3 +/- 0.44 MBq, iv and measured after 1 hr by gamma counting analysis; format: ADME, organism-based; conditions: in vivo
# [26] = Drug uptake in rat brain hypothalamus at 7.3 +/- 0.44 MBq, iv pretreated with alpha7 nAChR antagonist methyllycaconitine for 15 mins followed by compound addition and measured after 1 hr by gamma counting analysis; format: organism-based; conditions: in vivo; procedure, shortened: as §1
# [27] = Drug uptake in rat brain hippocampus at 7.3 +/- 0.44 MBq, iv and measured after 1 hr by gamma counting analysis; format: ADME, organism-based; conditions: in vivo; procedure, shortened: as §1
# [28] = Drug uptake in rat brain frontal cortex at 7.3 +/- 0.44 MBq, iv and measured after 1 hr by gamma counting analysis; format: ADME, organism-based; conditions: in vivo; procedure, shortened: as §1
smiles,measurement,setting,value
[18F]Cc1ccc(-c2ccc(-c3cn([C@H]4CN5CCC4CC5)nn3)s2)cc1,remaining at 4 h,[1],> 95%
same,Stability,[2],Unstable
same,Drug uptake,[3],Active
same,Drug uptake,[4],0.43 % ID/g
same,Drug uptake,[5],0.44 % ID/g
same,Drug uptake,[6],Active
same,Drug uptake,[7],0.44 % ID/g
same,Drug uptake,[8],Active
same,Stability,[9],Stable
same,Drug uptake,[10],Active
same,Drug uptake,[11],Active
same,Drug uptake,[12],0.56 % ID/g
same,Drug uptake,[13],Active
same,Drug uptake,[14],0.42 % ID/g
same,Ratio,[15],1.29
[18F]c1ccc(-c2ccc(-c3cn([C@H]4CN5CCC4CC5)nn3)s2)cn1,remaining at 4 h,[1],> 95%
same,Drug uptake,[16],0.59 % ID/g
same,Ratio,[17],1.31
same,Drug uptake,[18],0.58 % ID/g
same,Drug uptake,[8],Active
same,Drug uptake,[19],Active
same,Drug uptake,[20],Active
same,Drug uptake,[21],0.76 % ID/g
same,Ratio,[22],1.47
same,Drug uptake,[23],Active
same,Drug uptake,[24],Active
same,Ratio,[25],1.34
same,Drug uptake,[26],Active
same,Drug uptake,[27],0.78 % ID/g
same,Drug uptake,[28],0.85 % ID/g

# Reference: ChEMBL document CHEMBL4351014, “Bis(het)aryl-1,2,3-triazole quinuclidines as α7 nicotinic acetylcholine receptor ligands: Synthesis, structure affinity relationships, agonism activity, [18F]-radiolabeling and PET study in rats” (Eur J Med Chem, 2019)
